Source: ChEMBL document CHEMBL1129543, “Synthesis and evaluation of N-(phenylacetyl)trifluoromethanesulfonamides as anticonvulsant agents” (J Med Chem, 1996)

Key:
Mus musculus [1] = experiment: Median Effective dose was evaluated by Maximal electroshock seizure (MES) test in mice by oral administration; type: functional
Rattus norvegicus [2] = experiment: Median Effective dose was evaluated by Maximal electroshock seizure (MES) test in Rats by oral administration; type: functional
Mus musculus [3] = species on record: Mus musculus; experiment: Time to peak toxicity was evaluated by Maximal electroshock seizure test in hours; type: functional
Mus musculus [4] = experiment: Median effective dose was evaluated by Maximal electroshock seizure test through intraperitoneal administration; type: functional; details: ip
Method in brief: (§1)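 Phase II in mice, ip dosing in 30% PEG 400. Groups of 6-12 mice per dose until at least three points fall in 10-90% protection. […] MES: 50 mA, 0.2 s corneal. scMet: pentylenetetrazol 85 mg/kg sc.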

Mus musculus [5] = experiment: Median lethal dose was evaluated by mortality after 24 hr through ip injection administration; type: functional
Method in brief: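 Mice were dosed ip in 30% PEG 400. Mortality was scored 24 h after injection in groups of eight. The 24-h LD₅₀ was derived as for the ED₅₀/TD₅₀, with 95% confidence intervals.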

Rattus norvegicus [6] = experiment: Time to peak effect in Rats was evaluated by Maximal electroshock seizure (MES) test in hours by oral administration; type: functional
Method in brief: (§2)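 Oral dosing in 30% PEG 400: phase IV in mice (0.01 mL/g), phase VI in Sprague-Dawley rats (0.004 mL/g). ED50/TD50 found as in phase II, at the stated time of peak effect. MES current 50 mA in mice, 150 mA in rats. PTZ sc 85 mg/kg in mice, 70 mg/kg in rats. Toxicity by rotorod in mice; positional sense, gait and stance in rats. PI = TD50/ED50.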

Mus musculus [7] = experiment: Inhibition of seizures induced in mice by a convulsant dose of strychnine through ip administration; type: functional
Method in brief: (§3)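 Phase V differentiation in mice: test drug given ip at time of peak therapeutic effect, then the CD₉₇ of each convulsant (picrotoxin, bicuculline, strychnine) given ip as a 0.5% solution; observation 30 min for bicuculline and strychnine, 45 min for picrotoxin. Drug in 30% PEG 400, 0.01 mL/g. ED₅₀ with 95% confidence intervals from ≥3 points in the 10-90% protection range, groups of 6-12 mice.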

Mus musculus [8] = experiment: Inhibition of seizures induced in mice by a convulsant dose of bicuculline through ip administration; type: functional; method in brief: as §3
Mus musculus [9] = experiment: Time to peak effect in mice was evaluated by Subcutaneous pentylenetetrazole seizure test in hours by oral administration; type: functional; method in brief: as §2
Mus musculus [10] = species on record: Mus musculus; experiment: Median hypnotic dose was evaluated by loss of righting reflex; type: functional
Mus musculus [11] = experiment: Time to peak effect in mice was evaluated by Maximal electroshock seizure (MES) test in hours by oral administration; type: functional; method in brief: as §2
Mus musculus [12] = experiment: Time to peak effect in mice was evaluated by Neurologic toxicity (rotarod test) in hours by oral administration; type: functional
Method in brief: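 Oral dosing in mice in 30% PEG 400 (0.01 mL/g). Neurologic deficit was scored by the rotorod ataxia test, and the time of peak effect was given in hours.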

Rattus norvegicus [13] = experiment: Median Effective dose was evaluated by Subcutaneous pentylenetetrazole seizure test in Rats by oral administration; type: functional
Rattus norvegicus [14] = experiment: Time to peak effect in Rats was evaluated by Subcutaneous pentylenetetrazole seizure test in hours by oral administration; type: functional; method in brief: as §2
Rattus norvegicus [15] = experiment: Time to peak effect in Rats was evaluated by Neurologic toxicity (rotarod test) in hours by oral administration; type: functional
Mus musculus [16] = experiment: Median effective dose was evaluated by subcutaneous pentylenetetrazole seizure test through intraperitoneal administration; type: functional; method in brief: as §1
Mus musculus [17] = species on record: Mus musculus; experiment: Time to peak activity was evaluated by Maximal electroshock seizure test in hours; type: functional
Mus musculus [18] = experiment: Inhibition of picrotoxin-induced seizures in mice by ip administration; type: functional; method in brief: as §3
Mus musculus [19] = experiment: Median Effective dose was evaluated by Subcutaneous pentylenetetrazole seizure test in mice by oral administration; type: functional
Rattus norvegicus [20] = experiment: […] was evaluated by Neurologic toxicity (rotarod test) in Rats by oral administration; type: functional
Mus musculus [21] = experiment: Median toxic dose was evaluated by […] through intraperitoneal administration; type: functional
Mus musculus [22] = experiment: Anti-seizure activity was evaluated by Subcutaneous pentylenetetrazole seizure test at dose 100 mg/kg after 4.0 hours; +++ denotes antiseizure activity; type: functional, organism-based; design: dose 100 mg/kg
Method in brief: (§4)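 Phase I screen in mice: ip dosing at 30, 100, 300 and 600 mg/kg in 30% PEG 400, read 0.5 h and 4 h after. Pentylenetetrazol given sc at CD97 (85 mg/kg). Protection means no clonic spasm of at least 5 s over 30 min. Scored ++++ to + for 30 to 600 mg/kg.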

Rattus norvegicus [23] = species on record: Rattus norvegicus; experiment: Protective index (TD50/ED50) was determined against MES induced seizure in rat.; type: functional
Method in brief: as §2, with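 “rats.” for “rats. PTZ sc 85 mg/kg in mice, 70 mg/kg in rats.”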

Rattus norvegicus [24] = species on record: Rattus norvegicus; experiment: Protective index (TD50/ED50) was determined against scMet induced seizure in rat.; type: functional
Method in brief: as §2, with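 “rats.” for “rats. PTZ sc 85 mg/kg in mice, 70 mg/kg in rats.”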

Mus musculus [25] = experiment: Anti-seizure activity was evaluated by Neurologic toxicity (rotarod test) at dose 600 mg/kg after 4.0 hours; + denotes neurotoxicity; type: functional, organism-based; design: dose 600 mg/kg
Method in brief: (§5)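 Phase I neurotoxicity in mice by rotorod ataxia test. Compound given ip at 30, 100, 300 or 600 mg/kg in 30% PEG 400, read 0.5 h and 4 h after. Scored ++++ to + for toxicity at 30 to 600 mg/kg; - means no toxicity.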

Mus musculus [26] = experiment: Anti-seizure activity was evaluated by Maximal electroshock seizure (MES) test at dose 100 mg/kg after 0.5 hours; +++ denotes antiseizure activity; type: functional, organism-based; design: dose 100 mg/kg
Method in brief: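 Phase I screen in mice: ip injection at 30, 100, 300 and 600 mg/kg in 30% PEG 400 (0.01 mL/g). Test run 0.5 h and 4 h after dosing. 60-Hz AC, 50 mA, via corneal electrodes for 0.2 s. Protection means abolition of hind-leg tonic extension. Scored ++++ to + for activity at 30 to 600 mg/kg.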

Mus musculus [27] = experiment: Anti-seizure activity was evaluated by Subcutaneous pentylenetetrazole seizure test at dose 600 mg/kg after 0.5 hours; + denotes neurotoxicity; type: functional, organism-based; design: dose 600 mg/kg; method in brief: as §4
Mus musculus [28] = experiment: Anti-seizure activity was evaluated by Neurologic toxicity (rotarod test) at dose 600 mg/kg after 0.5 hours; + denotes neurotoxicity; type: functional, organism-based; design: dose 600 mg/kg; method in brief: as §5
Mus musculus [29] = experiment: Anti-seizure activity was evaluated by Subcutaneous pentylenetetrazole seizure test at dose 300 mg/kg after 0.5 hours; ++ denotes antiseizure activity; type: functional, organism-based; design: dose 300 mg/kg; method in brief: as §4
Mus musculus [30] = experiment: Anti-seizure activity was evaluated by Neurologic toxicity (rotarod test) at dose 300 mg/kg after 0.5 hours; ++ denotes antiseizure activity; type: functional, organism-based; design: dose 300 mg/kg; method in brief: as §5

SMILES | TPE (Mus musculus [3]) | ED50 (Mus musculus [4]) | ED50 (Mus musculus [16]) | TPE (Mus musculus [17]) | TD50 (Mus musculus [21]) | PI (Rattus norvegicus [23]) | PI (Rattus norvegicus [24]) | Activity (Mus musculus [25]) | Activity (Mus musculus [26]) | further results
CCC1(c2ccccc2)C(=O)NC(=O)NC1=O [PHENOBARBITAL] | 0.5 | 22 mg/kg | 13 mg/kg | 1 | 69 mg/kg |  |  |  |  | ED50 (Mus musculus [1]): 20 mg/kg; ED50 (Rattus norvegicus [2]): 9.1 mg/kg; LD50 (Mus musculus [5]): 265 mg/kg; TPE (Rattus norvegicus [6]): 5 h; ED50 (Mus musculus [7]): 28 mg/kg; ED50 (Mus musculus [8]): 38 mg/kg; TPE (Mus musculus [9]): 2 h; HD50 (Mus musculus [10]): 135 mg/kg; TPE (Mus musculus [11]): 2 h; TPE (Mus musculus [12]): 2 h; ED50 (Rattus norvegicus [13]): 12 mg/kg; TPE (Rattus norvegicus [14]): 5 h; TPE (Rattus norvegicus [15]): 0.5 h; ED50 (Mus musculus [18]): 95 mg/kg; ED50 (Mus musculus [19]): 13 mg/kg; TD50 (Rattus norvegicus [20]): 61 mg/kg
O=C(Cc1ccc(Br)cc1)NS(=O)(=O)C(F)(F)F | 2 | 23 mg/kg | 55 mg/kg | 4 | 291 mg/kg | 13 | 5.3 | Antiseizure activity | Antiseizure activity | Activity (Mus musculus [22]): Antiseizure activity; Activity (Mus musculus [27]): Antiseizure activity; Activity (Mus musculus [28]): Antiseizure activity
O=C(Cc1ccc([N+](=O)[O-])cc1)NS(=O)(=O)C(F)(F)F | 6 | 12 mg/kg | 20 mg/kg | 4 | 482 mg/kg | 39 | 24 | Antiseizure activity | Antiseizure activity | Activity (Mus musculus [29]): Antiseizure activity; Activity (Mus musculus [30]): Antiseizure activity
